Experimental data reported in ChEMBL document CHEMBL1926577, “Novel 1,3,4-heterodiazole analogues: synthesis and in-vitro antitumor activity” (2012).

Legend:
Type in all cases: functional
CCRF-CEM = test: Growth inhibition of human CCRF-CEM cells at 10 uM after 48 hrs by coulter counter method; settings: read-out: GI
Outline: (§1)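 NCI 60-cell-line panel, single dose. Compound dissolved first in DMSO, then diluted in phosphate-buffered saline so that every final dilution held under 1% DMSO. Duplicate wells received cells at 6 × 10⁴ cells/ml. Controls held PBS/DMSO at the same dilution. Plates were incubated 48 h at 37 °C under 5% CO₂. Cells were then diluted 10-fold in saline and counted on a Coulter counter, with counts corrected for the dilution. Results are given as percent growth inhibition.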

HL-60(TB) = test: Growth inhibition of human HL-60(TB) cells at 10 uM after 48 hrs by coulter counter method; settings: HL-60, 48 h, read-out: GI
Outline: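 Single-dose screen on the NCI 60-line panel (leukemia subpanel). Compound is dissolved in DMSO and diluted in PBS, with final DMSO below 1%. Duplicate wells hold 6 × 10⁴ cells/ml at 37 °C, 5% CO₂, for 48 h. Cells are counted by Coulter counter after 10-fold saline dilution. Read-out is percent growth versus PBS/DMSO controls, expressed as % growth inhibition.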

K562 = test: Growth inhibition of human K562 cells at 10 uM after 48 hrs by coulter counter method; settings: K562, 48 h, read-out: GI; outline: as §1
MOLT-4 = test: Growth inhibition of human MOLT4 cells at 10 uM after 48 hrs by coulter counter method; settings: MOLT-4, 48 h, read-out: GI; outline: as §1
RPMI-8226 = test: Growth inhibition of human RPMI8226 cells at 10 uM after 48 hrs by coulter counter method; settings: RPMI-8226, 48 h, read-out: GI; outline: as §1
SR = test: Growth inhibition of human SR cells at 10 uM after 48 hrs by coulter counter method; settings: read-out: GI; outline: as §1
A549 = test: Growth inhibition of human A549 cells at 10 uM after 48 hrs by coulter counter method; settings: A549, 48 h, read-out: GI; outline: as §1
EKVX = test: Growth inhibition of human EKVX cells at 10 uM after 48 hrs by coulter counter method; settings: read-out: GI; outline: as §1
NCI-H226 = test: Growth inhibition of human NCI-H226 cells at 10 uM after 48 hrs by coulter counter method; settings: NCI-H226, 48 h, read-out: GI; outline: as §1
NCI-H23 = test: Growth inhibition of human NCI-H23 cells at 10 uM after 48 hrs by coulter counter method; settings: NCI-H23, 48 h, read-out: GI; outline: as §1
NCI-H322M = test: Growth inhibition of human NCI-H322M cells at 10 uM after 48 hrs by coulter counter method; settings: read-out: GI; outline: as §1
NCI-H522 = test: Growth inhibition of human NCI-H522 cells at 10 uM after 48 hrs by coulter counter method; settings: NCI-H522, 48 h, read-out: GI; outline: as §1
HCT-116 = test: Growth inhibition of human HCT116 cells at 10 uM after 48 hrs by coulter counter method; settings: HCT-116, 48 h, read-out: GI; outline: as §1
HCT-15 = test: Growth inhibition of human HCT15 cells at 10 uM after 48 hrs by coulter counter method; settings: HCT-15, 48 h, read-out: GI; outline: as §1
HT-29 = test: Growth inhibition of human HT-29 cells at 10 uM after 48 hrs by coulter counter method; settings: HT-29, 48 h, read-out: GI; outline: as §1
KM12 = test: Growth inhibition of human KM12 cells at 10 uM after 48 hrs by coulter counter method; settings: KM12, 48 h, read-out: GI; outline: as §1
SF-268 = test: Growth inhibition of human SF268 cells at 10 uM after 48 hrs by coulter counter method; settings: SF-268, 48 h, read-out: GI; outline: as §1
SF-295 = test: Growth inhibition of human SF295 cells at 10 uM after 48 hrs by coulter counter method; settings: SF-295, 48 h, read-out: GI; outline: as §1
SNB-19 = test: Growth inhibition of human SNB19 cells at 10 uM after 48 hrs by coulter counter method; settings: SNB-19, 48 h, read-out: GI; outline: as §1
SNB-75 = test: Growth inhibition of human SNB75 cells at 10 uM after 48 hrs by coulter counter method; settings: SNB-75, 48 h, read-out: GI; outline: as §1
U-251 = test: Growth inhibition of human U251 cells at 10 uM after 48 hrs by coulter counter method; settings: U-251, 48 h, read-out: GI; outline: as §1
LOX IMVI = test: Growth inhibition of human LOXIMVI cells at 10 uM after 48 hrs by coulter counter method; settings: read-out: GI; outline: as §1
Malme-3M = test: Growth inhibition of human MALME-3M cells at 10 uM after 48 hrs by coulter counter method; settings: read-out: GI; outline: as §1
M14 = test: Growth inhibition of human M14 cells at 10 uM after 48 hrs by coulter counter method; settings: M14, 48 h, read-out: GI; outline: as §1
MDA-MB-435 = test: Growth inhibition of human MDA-MB-435 cells at 10 uM after 48 hrs by coulter counter method; settings: MDA-MB-435, 48 h, read-out: GI; outline: as §1
SK-MEL-2 = test: Growth inhibition of human SK-MEL-2 cells at 10 uM after 48 hrs by coulter counter method; settings: SK-MEL-2, 48 h, read-out: GI; outline: as §1
SK-MEL-28 = test: Growth inhibition of human SK-MEL-28 cells at 10 uM after 48 hrs by coulter counter method; settings: SK-MEL-28, 48 h, read-out: GI; outline: as §1
SK-MEL-5 = test: Growth inhibition of human SK-MEL-5 cells at 10 uM after 48 hrs by coulter counter method; settings: SK-MEL-5, 48 h, read-out: GI; outline: as §1
UACC-257 = test: Growth inhibition of human UACC257 cells at 10 uM after 48 hrs by coulter counter method; settings: UACC-257, 48 h, read-out: GI; outline: as §1
UACC-62 = test: Growth inhibition of human UACC62 cells at 10 uM after 48 hrs by coulter counter method; settings: UACC-62, 48 h, read-out: GI; outline: as §1
IGROV-1 = test: Growth inhibition of human IGROV1 cells at 10 uM after 48 hrs by coulter counter method; settings: IGROV-1, 48 h, read-out: GI; outline: as §1
OVCAR-8 = test: Growth inhibition of human OVCAR8 cells at 10 uM after 48 hrs by coulter counter method; settings: OVCAR-8, 48 h, read-out: GI; outline: as §1
NCI/ADR-RES = test: Growth inhibition of human NCI/ADR-RES cells at 10 uM after 48 hrs by coulter counter method; settings: read-out: GI; outline: as §1
786-0 = test: Growth inhibition of human 786-0 cells at 10 uM after 48 hrs by coulter counter method; settings: 786-0, 48 h, read-out: GI; outline: as §1
A498 = test: Growth inhibition of human A498 cells at 10 uM after 48 hrs by coulter counter method; settings: A498, 48 h, read-out: GI; outline: as §1
ACHN = test: Growth inhibition of human ACHN cells at 10 uM after 48 hrs by coulter counter method; settings: read-out: GI; outline: as §1
CAKI-1 = test: Growth inhibition of human Caki1 cells at 10 uM after 48 hrs by coulter counter method; settings: CAKI-1, 48 h, read-out: GI; outline: as §1
SN12C = test: Growth inhibition of human SN12C cells at 10 uM after 48 hrs by coulter counter method; settings: read-out: GI; outline: as §1
TK-10 = test: Growth inhibition of human TK10 cells at 10 uM after 48 hrs by coulter counter method; settings: TK-10, 48 h, read-out: GI; outline: as §1
UO-31 = test: Growth inhibition of human UO31 cells at 10 uM after 48 hrs by coulter counter method; settings: UO-31, 48 h, read-out: GI; outline: as §1
PC-3 = test: Growth inhibition of human PC3 cells at 10 uM after 48 hrs by coulter counter method; settings: PC-3, 48 h, read-out: GI; outline: as §1
MCF7 = test: Growth inhibition of human MCF7 cells at 10 uM after 48 hrs by coulter counter method; settings: MCF7, 48 h, read-out: GI; outline: as §1
BT-549 = test: Growth inhibition of human BT549 cells at 10 uM after 48 hrs by coulter counter method; settings: BT-549, 48 h, read-out: GI; outline: as §1
T47D = test: Growth inhibition of human T47D cells at 10 uM after 48 hrs by coulter counter method; settings: read-out: GI; outline: as §1
MDA-MB-468 = test: Growth inhibition of human MDA-MB-468 cells at 10 uM after 48 hrs by coulter counter method; settings: MDA-MB-468, 48 h, read-out: GI; outline: as §1

Measured: inhibition of growth at 10 µM

O=C1CN2N=C(c3ccc(Cl)cc3)OC2=N1
18.9%: NCI-H522
17.2%: K562
26.8%: UO-31
< 10%: all other assays above
